Results pooled from the literature.
Each line is one published result; the experiments were not run side by side.
RPS6KA1: Ribosomal protein S6 kinase alpha-1 (RPS6KA1, Homo sapiens, UniProt Q15418)
RPS6KA1 C-terminal kinase domain: Ribosomal protein S6 kinase alpha-1, C-terminal kinase domain (RPS6KA1, Homo sapiens, UniProt Q15418)
RPS6KA1 N-terminal kinase domain: Ribosomal protein S6 kinase alpha-1, N-terminal kinase domain (RPS6KA1, Homo sapiens, UniProt Q15418)

| Compound | target | assay | system | setting | quantity | result |
| --- | --- | --- | --- | --- | --- | --- |
| CNC(=O)c1cc(Oc2ccc(NC(=O)Nc3ccc(Cl)c(C(F)(F)F)c3)cc2)ccn1 | RPS6KA1 | enzyme activity, inhibitor |  | 0.3 µM | inhibition | 5% |
| CNc1cccc2cc(C(=O)Nc3ccc(C(=O)O)cc3)c(=O)[nH]c12 | RPS6KA1 | enzyme activity, inhibitor |  | 10 µM | inhibition | 16% |
| Oc1cccc(-c2nc(N3CCOCC3)c3oc4ncccc4c3n2)c1 | RPS6KA1 | enzyme activity, inhibitor |  | 10 µM | remaining activity | 101% |
| CCS(=O)(=O)c1cc2cc(C[C@@](O)(CC(C)(C)c3ccc(F)cc3C(N)=O)C(F)(F)F)[nH]c2cn1 | RPS6KA1 C-terminal kinase domain | cell-free assay, competition with immobilised ligand |  | 1 µM | remaining binding | 0% |
| COc1cc2ncnc(Nc3ccc(Oc4ccccc4)c(C)c3C)c2cc1OC | RPS6KA1 | enzyme activity, inhibitor |  | 1 µM | inhibition | -2% |
| O=C1NC(c2ccccn2)Sc2ccccc21 (centres unmarked) | RPS6KA1 C-terminal kinase domain | cell-free assay, competition with immobilised ligand |  | 1 µM | remaining binding | 100% |
| Cc1ccc(Nc2nccc(N(C)c3ccc4c(C)n(C)nc4c3)n2)cc1S(N)(=O)=O | RPS6KA1 | enzyme activity, inhibitor |  | 0.5 µM | remaining activity | 92.8% |
| CCN(CC)c1ccc(C2=NNC(=O)CC2C)cc1[N+](=O)[O-] (centres unmarked) | RPS6KA1 | enzyme activity, inhibitor |  | 10 µM | remaining activity | 101% |
| O=C(Nc1cnn(-c2csc(C(=O)NC3COC3)c2)c1)Nc1ccccc1Cl | RPS6KA1 | enzyme activity, inhibitor |  | 5 µM | remaining activity | 92.4% |
| CCCS(=O)(=O)Nc1ccc(F)c(C(=O)c2c[nH]c3ncc(-c4ccc(Cl)cc4)cc23)c1F | RPS6KA1 | enzyme activity, inhibitor |  | 1 µM | inhibition | < 10% |
| C[S+]([O-])c1ccc(-c2nc(-c3ccncc3)c(-c3ccc(F)cc3)[nH]2)cc1 (centres unmarked) | RPS6KA1 | cell-free assay |  | 0.5 µM | remaining signal | 99.9% |
| CC(C)(C)c1nc2c(s1)c1nc(N)ncc1c1ccc(NS(=O)(=O)c3c(F)cccc3F)c(F)c12 | RPS6KA1 | enzyme activity, inhibitor, radiometric |  | 1 µM | remaining activity | 107% |
| N[C@H]1CCN(c2nccc(-c3cnn4ncccc34)n2)C1 | RPS6KA1 C-terminal kinase domain | binding, competition with immobilised ligand |  | 1 µM | remaining binding | 99% |
| Cc1cnc(NC2CCOCC2)nc1-n1cnc(C(=O)NC(CN)c2cc(F)cc(Cl)c2)c1 (centres unmarked) | RPS6KA1 | enzyme activity, inhibitor, radiometric |  | 1 µM | remaining activity | 44% |
| CCCCNc1ncc2c(-c3ccc(F)cc3)nn(C[C@H]3CC[C@H](N)CC3)c2n1 | RPS6KA1 C-terminal kinase domain | target engagement in cells, inhibitor, chemoproteomics |  | 20 mM | inhibition | 63.4% |
| c1cnn2ncc(-c3ccnc(N4CCC45COC5)n3)c2c1 | RPS6KA1 N-terminal kinase domain | binding, competition with immobilised ligand |  | 1 µM | remaining binding | 90% |
| COc1cc(Nc2cnc(C#N)c(O[C@H](C)CN(C)C)n2)ncc1-c1cnn(C)c1 | RPS6KA1 | enzyme activity, inhibitor, radiometric |  | 10 µM | remaining activity | 14% |
| COc1cc2ncnc(Nc3ccc(F)c(Cl)c3)c2cc1OCCCN1CCOCC1 | RPS6KA1 | cell-free assay |  | 0.5 µM | remaining signal | 97.3% |
| CN(c1ncccc1CNc1nc(Nc2ccc3c(c2)CC(=O)N3)ncc1C(F)(F)F)S(C)(=O)=O | RPS6KA1 | enzyme activity, inhibitor |  | 1 µM | inhibition | 84.8% |
| CN(C)c1nccc(-c2cnn3ncccc23)n1 | RPS6KA1 N-terminal kinase domain | binding, competition with immobilised ligand |  | 1 µM | remaining binding | 100% |
| CCC(=O)N[C@@H]1CC[C@H](C(=O)N(C)c2ccc(-c3nc4ccccc4o3)cc2)C1 | RPS6KA1 N-terminal kinase domain | cell-free assay, competition with immobilised ligand |  | 1 µM | remaining binding | 100% |

| Compound | target | assay | system | setting | quantity | result |
| --- | --- | --- | --- | --- | --- | --- |
| CC/C(=N\NC(=O)NCc1cccc(O)c1)c1ccc(O)c(C)c1O | RPS6KA1 | enzyme activity, inhibitor |  | 0.1 µM | inhibition | 72.1% |
| COc1ccc2c(c1)O[C@@H](c1ccc(OC)c(OC)c1)C[C@H]2NC(=O)C1(c2ccc3c(c2)OC(F)(F)O3)CC1 | RPS6KA1 C-terminal kinase domain | cell-free assay, competition with immobilised ligand |  | 1 µM | remaining binding | 85% |
| Cc1cnn2ncc(-c3ccnc(N(C)C)n3)c2c1 | RPS6KA1 C-terminal kinase domain | binding, competition with immobilised ligand |  | 1 µM | remaining binding | 64% |
| Nc1nc(NC2CCCCC2)sc1C(=O)c1ccccc1 | RPS6KA1 | enzyme activity, inhibitor |  | 10 µM | remaining activity | 67% |
| COc1cccc2c(NCc3ccccc3)nc(-n3c(N)nc4ccccc43)nc12 | RPS6KA1 C-terminal kinase domain | target engagement in cells, inhibitor, chemoproteomics |  | 20 mM | inhibition | 1% |
| Cn1c(=O)n(-c2ccc(C(C)(C)C#N)cc2)c2c3cc(-c4cnc5ccccc5c4)ccc3ncc21 | RPS6KA1 | enzyme activity, inhibitor |  | 10 µM | remaining activity | 97% |
| C[C@@H]1CCN(c2nccc(-c3cnn4ncccc34)n2)C1 | RPS6KA1 N-terminal kinase domain | binding, competition with immobilised ligand |  | 1 µM | remaining binding | 100% |
| Nc1ncnc2occ(-c3ccc(NC(=O)Nc4cc(C(F)(F)F)ccc4F)cc3)c12 | RPS6KA1 N-terminal kinase domain | cell-free assay, inhibitor |  | 20 µM | remaining signal | 2% |
| CNc1cc(Oc2cc(C(=O)Nc3cc(N4CCN(C)CC4)cc(C(F)(F)F)c3)ccc2C)ncn1 | RPS6KA1 C-terminal kinase domain | target engagement in cells, inhibitor, chemoproteomics | Huh-7 | 1 µM | inhibition | -27.6% |
| O=C1Nc2ccc(Cl)cc2C1=Cc1cc(Cl)c(O)c(Cl)c1 | RPS6KA1 | cell-free assay |  | 0.5 µM | remaining signal | 48.4% |
| Cn1cncc1C1=CN(c2ncnc3[nH]cnc23)CCS1 | RPS6KA1 | enzyme activity, inhibitor, radiometric |  | 50 nM | inhibition | 13% |
| O=C(Nc1cnc(Oc2ccc(F)cc2)nc1)N1CCc2ncccc2[C@@H]1c1ccc(F)cc1 | RPS6KA1 N-terminal kinase domain | cell-free assay, competition with immobilised ligand |  | 1 µM | remaining binding | 71% |
| COc1cc(/C=C/C(=O)CC(=O)/C=C/c2ccc(O)c(OC)c2)ccc1O | RPS6KA1 | enzyme activity, inhibitor |  | 1 µM | activity vs control | 53% |
| Cc1cc(NC(=O)c2cccc3cc(-c4cccc5[nH]nc(N)c45)ccc23)ccc1F | RPS6KA1 | enzyme activity, inhibitor |  | 0.1 µM | activity vs control | 115% |
| O=C(N[C@H]1CCCCC/C=C\C2C[C@@]2(C(=O)O)NC(=O)[C@@H]2C[C@@H](Oc3ccncc3)CN2C1=O)OC1CCCC1 (some centres unmarked) | RPS6KA1 N-terminal kinase domain | binding, competition with immobilised ligand |  | 1 µM | remaining binding | 100% |
| C=CC(=O)Nc1cc(Nc2nccc(Nc3cc(Cl)c(F)cc3C(C)(C)O)n2)c(OC)cc1N1CC[C@@H](N(C)C)C1 | RPS6KA1 | enzyme activity, inhibitor |  | 1 µM | inhibition | 9% |
| COc1cc2c(N3CCN(C(=O)Nc4ccc(OC(C)C)cc4)CC3)ncnc2cc1OCCCN1CCCCC1 | RPS6KA1 | cell-free assay |  | 0.5 µM | remaining signal | 94.8% |
| CCCCN(CCCC)C(=O)CN1C[C@H](c2cc(OC)c3c(c2)OCO3)[C@@H](C(=O)O)[C@@H]1CC(C)(C)CCC | RPS6KA1 N-terminal kinase domain | cell-free assay, competition with immobilised ligand |  | 1 µM | remaining binding | 97.7% |
| O=C1NC(=O)c2cc(Nc3ccc(F)cc3)c(Nc3ccc(F)cc3)cc21 | RPS6KA1 | cell-free assay |  | 0.5 µM | remaining signal | 97.7% |
| Cc1cc(C)c(-n2ccn3nc(-c4cccnc4)cc23)cc1NC(=O)c1cc(C#N)cc(S(F)(F)(F)(F)F)c1 | RPS6KA1 N-terminal kinase domain | cell-free assay, competition with immobilised ligand |  | 0.1 µM | remaining binding | 97% |
